Molecules are shown by their SMILES. Calls of active or inactive are those of the source. The rule behind the calls is not given here. Starred links: 1 amine or outer side, 2 acyl side, 3 side chain; linkers in the order of their positions; H or OH if unused. Positions of bridges follow the written chain, without caps; N, C: chain ends. Non-standard residues stand in square brackets, D forms with d. Residues, ends and D or L forms follow the SMILES beside them. X1 = N=C(N)NCCC[C@H](N[*:2])C(=O)NC(=O)[C@H](CC(=O)O)NC(=O)[*:1]; βAla(3R-(1-naphthyl)) = O=C(C[C@@H](N[*:1])c1cccc2ccccc12)[*:2]; βAla(3S-(1-naphthyl)) = O=C(C[C@H](N[*:1])c1cccc2ccccc12)[*:2] Some results are limits rather than exact numbers.

For data set [1], the system named is Calu-3. Nature of the data set: Antitumor activity in human Calu-3 cells xenografted in Foxn1nu/Foxn1+ mouse assessed as reduction in tumor growth at 6 mg/kg, IT(Intratumoral) administered thrice a week for 21 days in presence of trastu-zumab and measured on day 21 relative to control. The settings on record: time 21.0 day. It is filed as functional, organism-based.

Data set [2] has as its system Calu-3. The experiment in a line: Antitumor activity in human Calu-3 cells xenografted in Foxn1nu/Foxn1+ mouse assessed as reduction in tumor growth at 8 mg/kg, IT(Intratumoral) administered thrice a week for 21 days and measured on day 21 relative to control. The settings on record: time 21.0 day. A general note: Xenograft models place foreign cells or tissue in a host animal.

For data set [3], the system named is BT-474. Nature of the data set: Antiproliferative activity against human BT-474 cells overexpressing HER2 assessed as cell growth inhibition incubated for 72 hrs by cell titer glo assay. It is filed as functional, cell-based. The settings on record: BT-474, 72 h. (In ATP-based viability assays light output follows the ATP content of the culture.)
Data set [4] deals with MCF7. The experiment in a line: Antiproliferative activity against human MCF7 cells with silenced HER2 assessed as cell growth inhibition incubated for 72 hrs by cell titer glo assay. The settings on record: MCF7, 72 h. The data set is classed as functional, cell-based. The method, boiled down: (§1)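 Cells seeded at 1×10^4 per well, left overnight at 37 °C/5% CO2, then exposed to a concentration series of peptide (up to 200, down to 0.01 μM) for 72 h. 1% SDS and 1% DMSO served as controls. Cells were PBS-washed, CellTiter-Glo added and luminescence read. IC50 taken from three independent experiments per cell line.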

Data set [5] is described as follows: Toxicity in BALB/c mouse assessed as increase in Ki-67 expression at 5 ug/ml, iv administered on day 0 and 10 and spleenocytes collected on day 13 and incubated for 48 hrs by flow cytometry analysis. It is filed as organism-based. The settings on record: in vivo, 360 h, dose 5 µg/ml, time 15 day. The method, boiled down: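 Splenocytes from PBS- or peptide-primed BALB/c mice (6 mg/kg i.v. days 0 and 10; harvested day 13) cultured 48 h with concanavalin A 5 μg/mL. Ki67 in CD3+ cells measured by flow cytometry after viability, surface and intracellular staining.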
On the technique in general: Flow cytometry measures light scatter and fluorescence of single cells or particles in a stream.

For data set [6], the system named is MCF-10A. The experiment in a line: Cytotoxicity against human MCF-10A cells assessed as cell growth inhibition incubated for 72 hrs by cell titer glo assay. It is filed as cell-based. Put shortly: as §1
For data set [7], the system named is Calu-3. The experiment in a line: Antiproliferative activity against human Calu-3 cells overexpressing HER2 assessed as cell growth inhibition incubated for 72 hrs by cell titer glo assay. It is filed as functional, cell-based. The settings on record: Calu-3, 72 h.
The subject of data set [8] is A549. The experiment in a line: Antiproliferative activity against human A549 cells overexpressing HER2 assessed as cell growth inhibition incubated for 72 hrs by cell titer glo assay. It is filed as functional, cell-based. The settings on record: A549, 72 h. The method, boiled down: as §1

For `Cc1ccc(OCC(O)C(C)NC(C)C)c2c1CCC2` (stereo unspecified), the outcome in data set [1] and in data set [2] was Active.

The IC50 is the concentration that inhibits the measured activity by half. As for `CC[C@H](C)[C@@H]1NC(=O)[C@@H]2CCCN2C(=O)[C@@H]2CCCN2C(=O)NC(=O)[C@H](CC(=O)O)NC(=O)[C@H](Cc2ccccc2)NC(=O)[C@@H]2CSSC[C@H](NC(=O)N[C@H](c3cccc4ccccc34)CC(=O)N[C@@H](CCCNC(=N)N)C(=O)N3CCC[C@H]3C(=O)NCC(=O)N[C@@H](CCCNC(=N)N)C(=O)N[C@H](c3cccc4ccccc34)CC(=O)N2)C(=O)N[C@@H](Cc2ccccc2)C(=O)NC(=O)[C@H](CC(=O)O)NC(=O)[C@H](CO)NC1=O`, the figures for the 50% inhibitory concentration (IC50) in data set [3] and in data set [4] were 7.22 µM and over 30 µM, respectively.

`CC[C@H](C)[C@@H]1NC(=O)[C@H](CO)NC(=O)[C@H](CC(=O)O)NC(=O)[C@H](Cc2ccccc2)NC(=O)[C@@H]2CSSC[C@H](NC(=O)[C@H](Cc3ccccc3)NC(=O)[C@H](CC(=O)O)NC1=O)C(=O)N[C@H](c1cccc3ccccc13)CC(=O)N[C@@H](CCCNC(=N)N)C(=O)NC(=O)[C@H](CC(=O)O)NC(=O)N[C@@H](CCCNC(=N)N)C(=O)N[C@H](c1cccc3ccccc13)CC(=O)N2` (R[βAla(3S-(1-naphthyl))]CFDSIDFC[βAla(3S-(1-naphthyl))]; disulfide 3-10; linker N-C via X1): the IC50 was 4.16 µM in data set [3] and over 50 µM in data set [4].

For `Cc1cn(C2C[C@H](N=[N+]=[N-])[C@@H](CO)O2)c(=O)[nH]c1=O` (stereo partly specified), the Activity entry in data set [5] was “Toxic”.

Take `N=C(N)NCCC[C@@H]1NC(=O)[C@H]2CCCN2C(=O)[C@@H]2CCCN2C(=O)[C@H](CCCNC(=N)N)NC(=O)C[C@H](c2cccc3ccccc23)NC(=O)N[C@H]2CSSC[C@H](NC(=O)C[C@H](c3cccc4ccccc34)NC1=O)C(=O)N[C@@H](Cc1ccccc1)C(=O)NC(=O)[C@H](Cc1ccccc1)NC2=O`: the IC50 in data set [3] was 5.23 µM; in data set [4] it was over 50 µM.

For `N=C(N)NCCC[C@@H]1NC(=O)[C@H]2CCCN2C(=O)[C@@H]2CCCN2C(=O)[C@H](CCCNC(=N)N)NC(=O)C[C@H](c2cccc3ccccc23)NC(=O)[C@H](Cc2ccccc2)NC(=O)[C@H](CC(=O)O)NC(=O)[C@H](CC(=O)O)NC(=O)[C@H](Cc2ccccc2)NC(=O)C[C@H](c2cccc3ccccc23)NC1=O` (cyclo(DDF[βAla(3R-(1-naphthyl))]RP[dP]R[βAla(3R-(1-naphthyl))]F)), the half-maximal inhibitory concentration (IC50) in data set [6] was 40 µM; in data set [4], over 50 µM.

Take `CC[C@H](C)[C@H]1C(=O)NC(=O)[C@H](CCCNC(=N)N)NC(=O)C[C@H](c2cccc3ccccc23)NC(=O)N[C@H]2CSSC[C@H](NC(=O)C[C@H](c3cccc4ccccc34)NC(=O)[C@H](CCCNC(=N)N)NC(=O)[C@@H]3CCCN3C(=O)[C@@H]3CCCN13)C(=O)N[C@@H](Cc1ccccc1)C(=O)N1CCC[C@H]1C(=O)N[C@@H](CC(=O)O)C(=O)NC(=O)[C@H](CC(=O)O)NC(=O)[C@H](Cc1ccccc1)NC2=O`: the half-inhibitory concentration (IC50) in data set [3] was 2.94 µM; in data set [4] it was over 50 µM.

Consider `N=C(N)NCCC[C@@H]1NC(=O)[C@H]2CCCN2C(=O)[C@@H]2CCCN2C(=O)[C@H](CCCNC(=N)N)NC(=O)C[C@H](c2cccc3ccccc23)NC(=O)N[C@H]2CSSC[C@H](NC(=O)C[C@H](c3cccc4ccccc34)NC1=O)C(=O)N[C@@H](Cc1ccccc1)C(=O)N[C@@H](CC(=O)O)C(=O)NC(=O)[C@H](CC(=O)O)NC(=O)[C@H](Cc1ccccc1)NC2=O`, for which the figures for the concentration for half-maximal inhibition (IC50) in data set [3] and in data set [4] were 3.65 µM and over 50 µM, respectively.

Take `NCCCC[C@H](N)C(=O)N[C@@H](CC(=O)N[C@@H](Cc1ccccc1)C(=O)O)c1ccc(-c2ccccc2)cc1`: the half-inhibitory concentration (IC50) in data set [7], in data set [3], in data set [4] and in data set [8] was over 100 µM in each case.

As for `CC[C@H](C)[C@@H]1NC(=O)[C@@H]2CSSC[C@H](NC(=O)[C@H](CCCNC(=N)N)NC(=O)CNC(=O)[C@H](CC(=O)O)NC(=O)[C@@H]3CCCN3C(=O)N[C@@H](Cc3ccccc3)C(=O)N2)C(=O)N[C@@H]([C@H](C)O)C(=O)N[C@@H](CCCCN)C(=O)N([C@@H](CO)C(=O)O)C(=O)[C@H]([C@@H](C)CC)NC(=O)[C@@H]2CCCN2C(=O)[C@@H]2CCCN2C1=O`, the half-maximal inhibitory concentration (IC50) in data set [7] and in data set [8] was over 100 µM in each case.

The values above are taken from ChEMBL document CHEMBL4813972, “A grafted peptidomimetic for EGFR heterodimerization inhibition: Implications in NSCLC models” (Eur J Med Chem, 2021).
